Test results: ChEMBL document CHEMBL3124843, “Synthesis, cytostatic, antimicrobial, and anti-HCV activity of 6-substituted 7-(het)aryl-7-deazapurine ribonucleosides” (J Med Chem, 2014)
Active and inactive are the calls of the source. No rule for the calls is given here.

Columns and labels:
MRC5 = assay: Cytostatic activity against human MRC5 cells after 72 hrs by MTT assay; type: ADME, cell-based; settings: MRC5, 72 h
Summary of the method: (§1)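 IC50 is the concentration that cuts cell growth by 50%, read by quantitative metabolic MTT staining after a 3-day treatment. The resistant sublines were made by raising the concentration of the cytotoxic drug step by step. CEM-DNR-bulk (daunorubicin-selected) stably overexpresses mrp-1. K562-TAX (paclitaxel-selected) expresses only mdr-1. HCT116p53−/− carries null p53 alleles. BJ and MRC-5 are nonmalignant fibroblasts.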

Candida albicans = assay: Antifungal activity against Candida albicans after 48 hrs; type: functional, organism-based
[1] = Cytotoxicity against human HuH7 cells infected with Hepatitis C virus subtype 2a; type: cell-based, Huh-7
Hepatitis C virus [2] = assay: Antiviral activity against Hepatitis C virus subtype 1b infected in human HuH7 cells; type: functional, organism-based, Hepacivirus hominis; settings: genotype 1b, Huh-7
Pseudomonas aeruginosa [3] = assay: Antibacterial activity against Pseudomonas aeruginosa CCM 3955 after 24 hrs; type: functional, organism-based
HL-60 = assay: Antiproliferative activity against human HL60 cells after 72 hrs by XTT assay; type: functional, cell-based; settings: HL-60, 72 h
Summary of the method: (§2)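 Antiproliferative test on HL-60 promyelocytic leukemia and HeLa S3 cervical carcinoma cells growing in liquid suspension.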

HCT-116 [4] = assay: Cytostatic activity against human HCT116 cells after 72 hrs by MTT assay; type: functional, cell-based; settings: HCT-116, 72 h; summary of the method: as §1
[5] = Cytotoxicity against human HuH7 cells infected with Hepatitis C virus subtype 1b; type: cell-based, Huh-7
BJ = assay: Cytostatic activity against human BJ cells after 72 hrs by MTT assay; type: ADME, cell-based; summary of the method: as §1
[6] = test system: Staphylococcus haemolyticus; assay: Antibacterial activity against methicillin-resistant Staphylococcus haemolyticus A/16568 after 24 hrs; type: functional, organism-based
Escherichia coli [7] = assay: Antibacterial activity against multi-resistant Escherichia coli C/16702 after 24 hrs; type: functional, organism-based
CCRF-CEM [8] = assay: Cytostatic activity against human CCRF-CEM cells after 72 hrs by MTT assay; type: functional, cell-based; summary of the method: as §1
Pseudomonas aeruginosa [9] = assay: Antibacterial activity against multi-resistant Pseudomonas aeruginosa A/16575 after 24 hrs; type: functional, organism-based
CCRF-CEM [10] = assay: Inhibition of RNA synthesis in human CCRF-CEM cells assessed as BrU-positive cells at IC50 after 24 hrs by propidium iodide staining-based flow cytometric analysis (reference value: 43.3%); type: functional; design: scale not given: the % may be the effect or the level left
[11] = Cytostatic activity against human CEM-DNR-bulk cells after 72 hrs by MTT assay; type: functional, cell-based; summary of the method: as §1
Staphylococcus aureus [12] = assay: Antibacterial activity against methicillin-resistant Staphylococcus aureus MRSA 4591 after 24 hrs; type: functional, organism-based
Candida tropicalis = assay: Antifungal activity against Candida tropicalis after 48 hrs; type: functional, organism-based
[13] = Antiproliferative activity against human HeLaS3 cells after 72 hrs by XTT assay; type: functional, cell-based; settings: HeLa S3, 72 h; summary of the method: as §2
A549 = assay: Cytostatic activity against human A549 cells after 72 hrs by MTT assay; type: functional, cell-based; settings: A549, 72 h; summary of the method: as §1
Staphylococcus aureus [14] = assay: Antibacterial activity against Staphylococcus aureus CCM 3953 after 24 hrs; type: functional, organism-based
K562 [15] = assay: Cytostatic activity against paclitaxel-resistant human K562 cells after 72 hrs by MTT assay; type: functional, cell-based; settings: K562, 72 h; summary of the method: as §1
CCRF-CEM [16] = assay: Cell cycle arrest in human CCRF-CEM cells assessed as accumulation at sub-G1 phase at IC50 after 24 hrs by propidium iodide staining-based flow cytometric analysis (reference value: 9.6%); type: functional
Candida parapsilosis = assay: Antifungal activity against Candida parapsilosis after 48 hrs; type: functional, organism-based
Hepatitis C virus [17] = assay: Antiviral activity against Hepatitis C virus subtype 2a infected in human HuH7 cells; type: functional, organism-based, Hepacivirus hominis; settings: genotype 2a, Huh-7
K562 [18] = assay: Cytostatic activity against human K562 cells after 72 hrs by MTT assay; type: functional, cell-based; settings: K562, 72 h; summary of the method: as §1
Enterococcus faecalis = assay: Antibacterial activity against Enterococcus faecalis CCM 4224 after 24 hrs; type: functional, organism-based
Escherichia coli [19] = assay: Antibacterial activity against Escherichia coli CCM 3954 after 24 hrs; type: functional, organism-based
HCT-116 [20] = assay: Cytostatic activity against p53-deficient human HCT116 cells after 72 hrs by MTT assay; type: functional, cell-based; settings: HCT-116, 72 h; summary of the method: as §1
CCRF-CEM [21] = assay: Mitotic arrest in human CCRF-CEM cells assessed as pH3Ser10-positive cells at IC50 after 24 hrs by propidium iodide staining-based flow cytometric analysis (reference value: 1.4%); type: functional
HepG2 = assay: Antiproliferative activity against human HepG2 cells after 72 hrs by XTT assay; type: functional, cell-based; settings: HepG2, 72 h
Pichia kudriavzevii = assay: Antifungal activity against Candida crusei after 48 hrs; type: functional, organism-based

SMILES | IC50 (MRC5) [µM] | Activity (Candida albicans) | CC50 [1] [µM] | EC50 (Hepatitis C virus [2]) [µM] | Activity (Pseudomonas aeruginosa [3]) | IC50 (HL-60) [µM] | IC50 (HCT-116 [4]) [µM] | CC50 [5] [µM] | IC50 (BJ) [µM] | Activity [6] | Activity (Escherichia coli [7]) | IC50 (CCRF-CEM [8]) [µM] | Activity (Pseudomonas aeruginosa [9]) | Activity (CCRF-CEM [10]) [%] | IC50 [11] [µM] | Activity (Staphylococcus aureus [12]) | Activity (Candida tropicalis) | IC50 [13] [µM] | IC50 (A549) [µM] | Activity (Staphylococcus aureus [14]) | also measured
C#Cc1cn([C@@H]2O[C@H](CO)[C@@H](O)[C@H]2O)c2ncnc(N(C)C)c12 | 36.1 | inactive | > 44 | 0.07 | inactive | 0.29 | 0.18 | > 44 | 0.41 | inactive | inactive | 0.09 | inactive | 8.6 | 0.24 | inactive | inactive | 0.81 | 0.39 | inactive | IC50 (K562 [15]): 0.26 µM; Activity (CCRF-CEM [16]): 8.9%; Activity (Candida parapsilosis): inactive; EC50 (Hepatitis C virus [17]): 0.1 µM; IC50 (K562 [18]): 0.11 µM; Activity (Enterococcus faecalis): inactive; Activity (Escherichia coli [19]): inactive; IC50 (HCT-116 [20]): 0.29 µM; Activity (CCRF-CEM [21]): 1.3%; IC50 (HepG2): 1.32 µM; Activity (Pichia kudriavzevii): inactive
COc1ncnc2c1c(-c1ccoc1)cn2[C@@H]1O[C@H](CO)[C@@H](O)[C@H]1O | 29.4 | inactive | > 44 | 0.33 | inactive | 0.15 | 0.11 | > 44 | 28.8 | inactive | inactive | 0.11 | inactive | 0.7 | > 20 | inactive | inactive | 1.79 | 1.16 | inactive | IC50 (K562 [15]): 2.82 µM; Activity (CCRF-CEM [16]): 8.5%; Activity (Candida parapsilosis): inactive; EC50 (Hepatitis C virus [17]): 8.28 µM; IC50 (K562 [18]): 0.19 µM; Activity (Enterococcus faecalis): inactive; Activity (Escherichia coli [19]): inactive; IC50 (HCT-116 [20]): 0.13 µM; Activity (CCRF-CEM [21]): 1.6%; IC50 (HepG2): 0.29 µM; Activity (Pichia kudriavzevii): inactive
CNc1ncnc2c1c(-c1ccco1)cn2[C@@H]1O[C@H](CO)[C@@H](O)[C@H]1O | 90.8 | inactive | > 44 | 0.06 | inactive | 0.62 | 0.23 | > 44 | 5.04 | inactive | inactive | 0.18 | inactive | 1 | > 20 | inactive | inactive | 5 | 2.57 | inactive | IC50 (K562 [15]): 15.1 µM; Activity (Candida parapsilosis): inactive; EC50 (Hepatitis C virus [17]): 0.14 µM; IC50 (K562 [18]): 0.22 µM; Activity (Enterococcus faecalis): inactive; Activity (Escherichia coli [19]): inactive; IC50 (HCT-116 [20]): 0.44 µM; Activity (CCRF-CEM [21]): 1.4%; IC50 (HepG2): 0.85 µM; Activity (Pichia kudriavzevii): inactive
CN(C)c1ncnc2c1c(-c1ccsc1)cn2[C@@H]1O[C@H](CO)[C@@H](O)[C@H]1O | > 100 | inactive | > 44 | 38.4 | inactive | 1.92 | > 20 | > 44 | > 100 | inactive | inactive | 3.48 | inactive | 0.7 | > 20 | inactive | inactive | > 15 | > 20 | inactive | IC50 (K562 [15]): > 20 µM; Activity (CCRF-CEM [16]): 6.8%; Activity (Candida parapsilosis): inactive; EC50 (Hepatitis C virus [17]): > 44 µM; IC50 (K562 [18]): 0.53 µM; Activity (Enterococcus faecalis): inactive; Activity (Escherichia coli [19]): inactive; IC50 (HCT-116 [20]): > 20 µM; Activity (CCRF-CEM [21]): 0.7%; IC50 (HepG2): > 20 µM; Activity (Pichia kudriavzevii): inactive
